Assay results of several laboratories.
Lines come from different studies, so protocols differ.
Cell line: SW480
Read-out: cell growth or viability

| SMILES | technique | time | measurement | result |
| --- | --- | --- | --- | --- |
| COC1=C2C[C@@H](C)C[C@H](OC)[C@H](O)[C@@H](C)/C=C(\C)[C@H](OC(N)=O)[C@@H](OC)/C=C\C=C(/C)C(=O)NC(=CC1=O)C2=O | MTT |  | IC50 | 308 nM |
| CC[C@H](C)C(=O)O[C@H]1C[C@@H](C)C=C2C=C[C@H](C)[C@H](CC[C@@H]3C[C@@H](O)CC(=O)O3)[C@H]21 | SRB | 72 h | IC50 | 8.85 µg/mL |
| C=CCNC1=C2C[C@@H](C)C[C@H](OC)[C@H](O)[C@@H](C)/C=C(\C)[C@H](OC(N)=O)[C@@H](OC)/C=C\C=C(/C)C(=O)NC(=CC1=O)C2=O | MTT |  | IC50 | 657 nM |
| COc1cc([C@@H]2c3cc4c(cc3[C@@H](O[C@@H]3O[C@@H]5CO[C@@H](C)O[C@H]5[C@H](O)[C@H]3O)[C@H]3COC(=O)[C@H]23)OCO4)cc(OC)c1O | MTT | 48 h | IC50 | 17100 nM |
| CC(C)C[C@H](NC(=O)[C@H](Cc1ccccc1)NC(=O)c1cnccn1)B(O)O | ATP luminescence |  | IC50 | 8.6 nM |
| O=C(O)C[C@H](O)C[C@H](O)/C=C/c1c(C2CC2)nc2ccccc2c1-c1ccc(F)cc1 | SRB | 72 h | IC50 | 32.3 µg/mL |
| COc1cc(Nc2nccc(-c3cnn4nc(OC)ccc34)n2)cc(C(F)(F)F)c1 | ATP luminescence |  | IC50 | 720 nM |
| Cc1cc2c(cc1N1C(=O)c3cccc4c(CCCO)ccc(c34)C1=O)n(C)c(=O)n2C (racemic) | resazurin |  | GI50 | > 10000 nM |
